In ChEMBL document CHEMBL3621107, “Ring fusion strategy for synthesis and lead optimization of sulfur-substituted anthra[1,2-c][1,2,5]thiadiazole-6,11-dione derivatives as promising scaffold of antitumor agents” (Eur J Med Chem, 2015):

Columns and labels:
Type in all cases: functional
[1] = Cytotoxicity against human ovarian cancer cells assessed as growth inhibition after 48 hrs by SRB assay; conditions: Cancer cell lines
How it was run: (§1)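 Values come from the NCI-60 five-dose panel (0.01–100 µM). The subpanel MID is the mean GI50 over the lines of that tumour subpanel. The selectivity ratio is the full-panel MID divided by the subpanel MID; 3–6 is rated moderate and >6 high.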

[2] = tested on: A498; test: Cytotoxicity against human A498 cells after 48 hrs by SRB assay; conditions: A498, 48 h
How it was run: (§2)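 NCI-60 human tumour cell panel screen, second stage, run by the NCI Developmental Therapeutics Program. Compounds were tested at five concentrations (0.01, 0.1, 1, 10 and 100 μM). Percentage growth was plotted against log10 concentration for each cell line. GI50, TGI and LC50 were taken from these dose-response curves.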

[3] = Cytotoxicity against human non-small cell lung cancer cells assessed as growth inhibition after 48 hrs by SRB assay; conditions: Cancer cell lines; how it was run: as §1
[4] = tested on: MCF7; test: Cytotoxicity against human MCF7 cells after 48 hrs by SRB assay; conditions: MCF7, 48 h; how it was run: as §2
[5] = tested on: BT-549; test: Cytotoxicity against human BT549 cells after 48 hrs by SRB assay; conditions: BT-549, 48 h; how it was run: as §2
[6] = tested on: SR; test: Cytotoxicity against human SR cells after 48 hrs by SRB assay
How it was run: (§3)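 NCI-60 five-dose study run by NCI DTP at 0.01, 0.1, 1, 10 and 100 µM. Percentage growth at each level was plotted against log10 concentration for each line, and GI50, TGI and LC50 were read from the dose-response curves.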

[7] = tested on: CCRF-CEM; test: Cytotoxicity against human CCRF-CEM cells after 48 hrs by SRB assay; how it was run: as §2
[8] = Cytotoxicity against human prostate cancer cells assessed as growth inhibition after 48 hrs by SRB assay; conditions: Cancer cell lines; how it was run: as §1
[9] = tested on: SK-MEL-5; test: Cytotoxicity against human SK-MEL-5 cells after 48 hrs by SRB assay; conditions: SK-MEL-5, 48 h
How it was run: (§4)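 Second-stage NCI-60 panel run by the NCI Developmental Therapeutics Program, covering nine tumour subpanels. Five concentrations were tested: 0.01, 0.1, 1, 10 and 100 μM. Percentage growth at each level was plotted against log10 drug concentration. GI50, TGI and LC50 were read from these dose-response curves. Subpanel MID values were divided into the full-panel MID to give selectivity ratios.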

[10] = tested on: Malme-3M; test: Cytotoxicity against human MALME-3M cells after 48 hrs by SRB assay; how it was run: as §2
[11] = tested on: SK-MEL-2; test: Cytotoxicity against human SK-MEL-2 cells after 48 hrs by SRB assay; conditions: SK-MEL-2, 48 h; how it was run: as §4
[12] = tested on: 786-0; test: Cytotoxicity against human 786-0 cells after 48 hrs by SRB assay; conditions: 786-0, 48 h; how it was run: as §2
[13] = tested on: HCC 2998; test: Cytotoxicity against human HCC2998 cells after 48 hrs by SRB assay; conditions: HCC 2998, 48 h; how it was run: as §2
[14] = tested on: RXF 393; test: Cytotoxicity against human RXF393 cells after 48 hrs by SRB assay; conditions: RXF 393, 48 h; how it was run: as §4
[15] = tested on: NCI-H226; test: Cytotoxicity against human NCI-H226 cells after 48 hrs by SRB assay; conditions: NCI-H226, 48 h; how it was run: as §4
[16] = tested on: LOX IMVI; test: Cytotoxicity against human LOXIMVI cells after 48 hrs by SRB assay; conditions: for CC50: read-out: LC50 (the source's name); how it was run: as §2
[17] = tested on: M14; test: Cytotoxicity against human M14 cells after 48 hrs by SRB assay; conditions: M14, 48 h; how it was run: as §2
[18] = Cytotoxicity against human CNS cancer cells assessed as growth inhibition after 48 hrs by SRB assay; conditions: Cancer cell lines
How it was run: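 NCI-60 five-dose data (0.01–100 μM) were grouped by tumour subpanel. A subpanel mean (MID) of GI50 was computed for the CNS cancer lines. A selectivity ratio was obtained as full-panel MID divided by subpanel MID: 3–6 counts as moderate, >6 as high.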

[19] = tested on: PC-3; test: Cytotoxicity against human PC3 cells after 48 hrs by SRB assay; conditions: PC-3, 48 h; how it was run: as §4
[20] = tested on: HOP-62; test: Cytotoxicity against human HOP62 cells after 48 hrs by SRB assay; conditions: HOP-62, 48 h; how it was run: as §2
[21] = tested on: MDA-MB-231; test: Cytotoxicity against human MDA-MB-231 cells after 48 hrs by SRB assay; conditions: MDA-MB-231, 48 h; how it was run: as §4
[22] = tested on: MDA-MB-435; test: Cytotoxicity against human MDA-MB-435 cells after 48 hrs by SRB assay; conditions: MDA-MB-435, 48 h; how it was run: as §4
[23] = tested on: T47D; test: Cytotoxicity against human T47D cells after 48 hrs by SRB assay; how it was run: as §3
[24] = tested on: OVCAR-4; test: Cytotoxicity against human OVCAR4 cells after 48 hrs by SRB assay; conditions: OVCAR-4, 48 h; how it was run: as §4
[25] = Cytotoxicity against human Hs578T cells after 48 hrs by SRB assay; conditions: Hs-578T; how it was run: as §2
[26] = tested on: MOLT-4; test: Cytotoxicity against human MOLT4 cells after 48 hrs by SRB assay; conditions: MOLT-4, 48 h; how it was run: as §4
[27] = tested on: NCI-H322M; test: Cytotoxicity against human NCI-H322M cells after 48 hrs by SRB assay; how it was run: as §4
[28] = Cytotoxicity against human melanoma cells assessed as growth inhibition after 48 hrs by SRB assay; conditions: Melanoma cell; how it was run: as §1
[29] = tested on: ACHN; test: Cytotoxicity against human ACHN cells after 48 hrs by SRB assay; how it was run: as §2
[30] = tested on: OVCAR-5; test: Cytotoxicity against human OVCAR5 cells after 48 hrs by SRB assay; conditions: OVCAR-5, 48 h; how it was run: as §4

Structure (SMILES): O=C1c2ccccc2C(=O)c2c1cc(SCc1ccccc1)c1nsnc21
- GI50 [1]: 8.4 µM
- GI50 [2]: > 50 µM
- LC50 (concentration killing 50% of cells) [2]: > 50 µM
- TGI [2]: > 50 µM
- GI50 [3]: 9.57 µM
- GI50 [4]: 8.33 µM
- LC50 (concentration killing 50% of cells) [4]: 34.7 µM
- TGI [4]: 17 µM
- GI50 [5]: 15.2 µM
- LC50 [5]: > 50 µM
- TGI [5]: 28.4 µM
- GI50 [6]: 1.99 µM
- LC50 [6]: > 50 µM
- TGI [6]: 13.1 µM
- GI50 [7]: 1.3 µM
- LC50 [7]: > 50 µM
- TGI [7]: 5.06 µM
- GI50 [8]: 10.5 µM
- GI50 [9]: 7.17 µM
- LC50 [9]: 49.8 µM
- TGI [9]: 21.2 µM
- GI50 [10]: 11 µM
- LC50 [10]: 44.6 µM
- TGI [10]: 22.2 µM
- GI50 [11]: 8.58 µM
- LC50 [11]: 33.7 µM
- TGI [11]: 18.6 µM
- GI50 [12]: 12.3 µM
- LC50 (concentration killing 50% of cells) [12]: > 50 µM
- TGI [12]: 25.4 µM
- GI50 [13]: > 50 µM
- LC50 [13]: > 50 µM
- TGI [13]: > 50 µM
- GI50 [14]: 7.2 µM
- LC50 (concentration killing 50% of cells) [14]: 27.4 µM
- TGI [14]: 14 µM
- GI50 [15]: > 50 µM
- LC50 (concentration killing 50% of starting cells) [15]: > 50 µM
- TGI [15]: 35.2 µM
- GI50 [16]: 5.68 µM
- TGI [16]: 12.8 µM
- CC50 [16]: 29.1 µM
- GI50 [17]: 26 µM
- LC50 [17]: > 50 µM
- TGI [17]: > 50 µM
- GI50 [18]: 9.48 µM
- GI50 [19]: 10.8 µM
- LC50 (concentration killing 50% of cells) [19]: 50.1 µM
- TGI [19]: 43.4 µM
- GI50 [20]: 10.7 µM
- LC50 [20]: 30.4 µM
- TGI [20]: 13.6 µM
- GI50 [21]: 5.14 µM
- LC50 (concentration killing 50% of cells) [21]: 34.8 µM
- TGI [21]: 13.4 µM
- GI50 [22]: 9.19 µM
- LC50 [22]: 37.3 µM
- TGI [22]: 18.5 µM
- GI50 [23]: 1.16 µM
- LC50 (concentration killing 50% of cells) [23]: 42.9 µM
- TGI [23]: 5.29 µM
- GI50 [24]: 6.05 µM
- LC50 [24]: 29 µM
- TGI [24]: 13.2 µM
- GI50 [25]: 17.3 µM
- LC50 [25]: > 50 µM
- TGI [25]: > 50 µM
- GI50 [26]: 1.2 µM
- LC50 [26]: > 50 µM
- TGI [26]: 3.62 µM
- GI50 [27]: > 50 µM
- LC50 (concentration causing 50% net cell kill) [27]: > 50 µM
- TGI [27]: > 50 µM
- GI50 [28]: 10.6 µM

Structure (SMILES): O=C1c2ccccc2C(=O)c2c1cc(Sc1ccc(F)cc1F)c1nsnc21
- GI50 [1]: 2.7 µM
- GI50 [2]: 2.26 µM
- LC50 (concentration killing 50% of cells) [2]: > 100 µM
- TGI [2]: 58.5 µM
- GI50 [3]: 19 µM
- GI50 [4]: 1.31 µM
- LC50 (concentration killing 50% of cells) [4]: 7.39 µM
- TGI [4]: 3.11 µM
- GI50 [5]: 3.99 µM
- LC50 [5]: 43 µM
- TGI [5]: 17.2 µM
- GI50 [6]: 2.97 µM
- LC50 [6]: 52.7 µM
- TGI [6]: 9.06 µM
- GI50 [7]: 0.7 µM
- LC50 [7]: 57.8 µM
- TGI [7]: 6.35 µM
- GI50 [8]: 4.13 µM
- GI50 [9]: 1.41 µM
- LC50 [9]: 5.72 µM
- TGI [9]: 2.84 µM
- GI50 [10]: 3.26 µM
- LC50 [10]: 41.7 µM
- TGI [10]: 8.65 µM
- GI50 [11]: 2.34 µM
- LC50 [11]: 9.41 µM
- TGI [11]: 4.69 µM
- GI50 [12]: 1.85 µM
- LC50 (concentration killing 50% of cells) [12]: 6.75 µM
- TGI [12]: 3.53 µM
- GI50 [13]: 11.3 µM
- LC50 [13]: 56.4 µM
- TGI [13]: 25.3 µM
- GI50 [14]: 2.02 µM
- LC50 (concentration killing 50% of cells) [14]: 6.67 µM
- TGI [14]: 3.69 µM
- GI50 [15]: 3.09 µM
- LC50 (concentration killing 50% of starting cells) [15]: 59.1 µM
- TGI [15]: 11.1 µM
- GI50 [29]: 1.85 µM
- LC50 [29]: 7.14 µM
- TGI [29]: 3.63 µM
- GI50 [16]: 1.21 µM
- TGI [16]: 2.64 µM
- CC50 [16]: 5.77 µM
- GI50 [17]: 3.72 µM
- LC50 [17]: 43 µM
- TGI [17]: 15.8 µM
- GI50 [30]: 8.18 µM
- LC50 [30]: 63.3 µM
- TGI [30]: 24 µM
- GI50 [18]: 5.69 µM
- GI50 [19]: 1.96 µM
- LC50 (concentration killing 50% of cells) [19]: 85.7 µM
- TGI [19]: 6.41 µM
- GI50 [20]: 1.82 µM
- LC50 [20]: 6.01 µM
- TGI [20]: 3.3 µM
- GI50 [21]: 1.2 µM
- LC50 (concentration killing 50% of cells) [21]: 12.9 µM
- TGI [21]: 3.61 µM
- GI50 [22]: 1.94 µM
- LC50 [22]: 7.07 µM
- TGI [22]: 3.7 µM
- GI50 [23]: 0.86 µM
- LC50 (concentration killing 50% of cells) [23]: 7.02 µM
- TGI [23]: 2.57 µM
- GI50 [24]: 0.34 µM
- LC50 [24]: 4.18 µM
- TGI [24]: 1.38 µM
- GI50 [25]: 2.81 µM
- LC50 [25]: > 100 µM
- TGI [25]: > 100 µM
- GI50 [26]: 1.11 µM
- LC50 [26]: > 100 µM
- TGI [26]: 5.46 µM
- GI50 [27]: 96.5 µM
- LC50 (concentration causing 50% net cell kill) [27]: > 100 µM
- TGI [27]: > 100 µM
- GI50 [28]: 2.12 µM
